Test results as given in article PMC3727929 (Molecular Biology of the Cell, 2013).
Entries after “also recorded” stand apart in the source; their conditions may differ. Blank lines part the entries; values can stand above or below the molecule they belong to.

Experiments:
[1] = molecular target: Dyn1 (S. cerevisiae cytoplasmic dynein heavy chain), full length, ZZ-TEV-GFP and HaloTag tagged (S. cerevisiae) (UniProt P36022); test: single-molecule TIRF fluorescence intensity analysis
Dyn2 = Dyn2 (Saccharomyces cerevisiae, UniProt Q02647); test: Western blot of Dyn2 copurifying with Dyn1; format: binding, S. cerevisiae; conditions: IgG affinity purification, anti-Dyn2 Western blot, Dyn1 normalized
Procedure, shortened: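 Dyn1 was IgG-bead purified from yeast lysate of WT, dyn2Δ and dyn2Δpac11Δ strains (lysis pH 7.4, 100 μM MgATP, beads 1 h at 4°C) and TEV-released at 16°C for 1 h. Dyn1 was quantified by Krypton-stained SDS–PAGE against BSA standards, then equal Dyn1 amounts were loaded. Blots used rabbit anti-Dyn2 (1:200), anti-Myc for Pac11 (1:2000) and Alexa Fluor 680 anti-rabbit secondary (1:5000).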

Pac11-Myc = test: Single-molecule Dyn1-Pac11 colocalization assay; format: binding, S. cerevisiae; conditions: pH 7.2, motors diluted as for motility assays (∼1 nM)
Procedure, shortened: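 Glass flow chamber from HNO3/NaOH-cleaned coverslip. Sequential steps: Cy5-labelled rabbit anti-Myc diluted 10,000× in 30 mM HEPES, 2 mM MgCl2, 1 mM EGTA, 0.5 mg/ml BSA (pH 7.2), 2 min; blocking buffer with 5 mg/ml BSA and 1 mg/ml β-casein, 5 min; TMR-HaloTag-labelled, TEV-released Dyn1 in blocking buffer, 5 min; second round of antibody, 5 min. Cy5–TMR spot colocalization scored.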

microtubules = conditions: full-length dynein, HaloTag-TMR labeled; ref Reck-Peterson et al., 2006; cited from earlier work
[2] = Solubility of Dyn2 constructs on concentration; format: physicochemical; conditions: buffer A, pH 6.8; WT 6.0 mg/ml, H58K 10.0 mg/ml, F76K/Y78E 6.0 mg/ml
[3] = molecular target: Dyn2 (S. cerevisiae dynein light chain), wild type, full length (S. cerevisiae, UniProt Q02647 1-92); test: ITC

stoichiometry N [1]: 2
Molecule: Dyn1 (S. cerevisiae cytoplasmic dynein heavy chain), full length, ZZ-TEV-GFP and HaloTag tagged, P36022 1-4092

Molecule: Dyn1 purified from dyn2Δ: TMR-labeled Dyn1 purified from VY263 with dyn2Δ
Dyn2 copurified with Dyn1 (Dyn2): absence of Dyn2
colocalization of Dyn1 with Pac11-Myc (in words) (Pac11-Myc): did not reveal any associated Pac11; also recorded: do not show significant TMR-Cy5 colocalization

Molecule: Dyn1 purified from dyn2Δpac11Δ
Dyn2 copurified with Dyn1 (Dyn2): absence of Dyn2
colocalization of Dyn1 with Pac11-Myc (in words) (Pac11-Myc): did not reveal any associated Pac11; also recorded: do not show significant TMR-Cy5 colocalization

Molecule: Dyn1: full-length dynein labeled at its C-terminus with the HaloTag and covalently bound to tetramethylrhodamine (TMR)
average run length (microtubules): 1.7 μm

Molecule: Dyn2 F76K/Y78E
solubility during concentration step [2]: remained soluble

Molecule: Dyn2 H58K
solubility during concentration step [2]: remained soluble

Kd [3]: 620 nM
dH [3]: -5.17 ± 0.139 kcal/mol
stoichiometry N [3]: 1.05 ± 0.02 sites
B1: Pac11 peptide 2 (second Dyn2-binding site of Pac11, residues 75-85) (peptide)
peptide: ITYDKGIQTDQ
